Calls of active or inactive are those of the source. No cut-off for these calls is given here.

Sequence of Serine/threonine-protein kinase PLK2 (Q9NYY3 whole entry): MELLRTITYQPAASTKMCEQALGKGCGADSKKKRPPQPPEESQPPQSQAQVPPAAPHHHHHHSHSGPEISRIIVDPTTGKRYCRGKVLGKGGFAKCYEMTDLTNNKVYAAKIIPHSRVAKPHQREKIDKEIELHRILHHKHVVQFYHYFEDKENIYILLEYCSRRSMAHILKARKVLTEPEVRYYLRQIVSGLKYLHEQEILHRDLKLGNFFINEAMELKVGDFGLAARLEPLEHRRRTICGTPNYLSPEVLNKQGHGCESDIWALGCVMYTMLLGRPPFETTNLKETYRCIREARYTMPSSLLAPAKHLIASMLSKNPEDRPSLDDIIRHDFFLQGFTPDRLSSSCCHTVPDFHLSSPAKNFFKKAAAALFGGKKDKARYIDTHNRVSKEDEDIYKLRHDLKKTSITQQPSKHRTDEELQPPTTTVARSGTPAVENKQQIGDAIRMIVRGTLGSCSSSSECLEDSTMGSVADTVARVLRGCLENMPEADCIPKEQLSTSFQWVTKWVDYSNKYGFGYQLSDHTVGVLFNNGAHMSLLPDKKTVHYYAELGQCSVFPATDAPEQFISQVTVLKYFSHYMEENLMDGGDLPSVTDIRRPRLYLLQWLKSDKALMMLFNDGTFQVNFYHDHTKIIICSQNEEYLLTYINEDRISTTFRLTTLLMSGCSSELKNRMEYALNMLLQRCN
Sequence of Serine/threonine-protein kinase PLK3 (Q9H4B4 whole entry): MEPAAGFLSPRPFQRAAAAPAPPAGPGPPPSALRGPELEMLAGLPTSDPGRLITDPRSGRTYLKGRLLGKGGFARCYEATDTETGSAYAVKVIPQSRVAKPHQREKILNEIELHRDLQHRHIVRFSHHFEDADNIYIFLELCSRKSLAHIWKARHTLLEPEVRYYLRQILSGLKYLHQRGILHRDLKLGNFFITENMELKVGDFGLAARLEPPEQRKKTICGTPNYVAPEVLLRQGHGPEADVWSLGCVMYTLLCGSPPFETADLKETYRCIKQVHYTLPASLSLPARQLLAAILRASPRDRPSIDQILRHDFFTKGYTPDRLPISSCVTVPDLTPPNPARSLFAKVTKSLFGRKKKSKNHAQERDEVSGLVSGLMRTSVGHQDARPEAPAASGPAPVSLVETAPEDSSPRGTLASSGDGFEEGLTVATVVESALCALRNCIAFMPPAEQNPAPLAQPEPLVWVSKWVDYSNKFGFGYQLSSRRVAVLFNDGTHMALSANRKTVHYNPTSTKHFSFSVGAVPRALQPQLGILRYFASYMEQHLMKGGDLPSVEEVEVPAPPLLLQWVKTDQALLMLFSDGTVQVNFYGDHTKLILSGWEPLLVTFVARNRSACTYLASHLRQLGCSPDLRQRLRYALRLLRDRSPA

The first assay deals with HeLa. In words: Antiproliferative activity against human HeLa cells assessed as growth inhibition after 24 to 72 hrs. The note with it: Homo sapiens, HeLa; read-out: EC50. The class given is functional, cell-based. In short, it runs like this:
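HeLa cells were exposed to compound for 24–72 h, with medium-only cells as control. Surviving cells are expressed as a percentage of control cell number at 72 h. n = 3.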
`COc1cc(CNCc2ccncc2)ccc1OCc1ccc(F)cc1`: the half-maximal effective concentration (EC50) (commonly the concentration needed to bring the measured effect to its halfway point) was determined as 6.4 µM. Consider `COc1cc(CNCCc2ccc(S(N)(=O)=O)cc2)ccc1OCc1ccc(Cl)nc1`, for which the EC50 came out at 12 µM. Turning to `COc1cc(CNCc2ccc3c(c2)OCO3)ccc1OCc1ccc(Cl)nc1`, the EC50 was 71 µM. As for `COc1cc(CNCCNC(=O)c2cnon2)ccc1OCc1ccc(Cl)nc1`, the EC50 worked out at 24 µM. For `COc1cc(CNCCc2c[nH]c3ccccc23)ccc1OCc1ccc(Cl)nc1`, the EC50 turned out to be 8 µM. On the same count and under the same terms, the figure for `COc1cc(CNCc2ccccn2)ccc1OCc1ccccc1Cl` is 22 µM; for `COc1cc(CNCc2ccccc2)ccc1OCc1ccc(Cl)nc1` it is 90 µM; for `COc1cc(CNCCc2ccccc2)ccc1OCc1ccc(Cl)nc1` it is 61 µM. On to `COc1cc(CNCc2cccnc2)ccc1OCc1ccc(Cl)nc1`, for which the EC50 was 5 µM. Still for that read-out and setting: the figure for `COc1cc(CNCc2ccncc2)ccc1OCc1ccc(Cl)cc1Cl` is 3.9 µM; for `COc1cc(CNCc2cccs2)ccc1OCc1ccc(Cl)nc1` it is 96 µM; for `COc1cc(CNCC(=O)c2ccccc2)ccc1OCc1ccc(Cl)nc1` it is 60 µM. Same read-out and setting: the same measure for `COc1cc(CNCCCN2CCOCC2)ccc1OCc1ccc(Cl)nc1`: over 100 µM; for `COc1cc(CNCc2ccccn2)ccc1OCc1cccc(Cl)c1`: 18 µM; for `COc1cc(CNCCSc2nnnn2C)ccc1OCc1ccc(Cl)nc1`: 86 µM. `COc1ccc(CCNCc2ccc(OCC(=O)N3CCCCC3)c(OC)c2)cc1OC`: the EC50 amounted to 87 µM. For `COc1ccc(CCNCc2ccc(OCc3ccc(Cl)nc3)c(OC)c2)cc1OC`, the EC50 amounted to 18 µM. Consider `COc1cc(CNCc2ccncc2)ccc1OCc1ccc(Cl)c(Cl)c1`, for which the EC50 was found to be 4 µM.

As for `CCOc1cc(CNCc2ccncc2)ccc1OCc1ccc(Cl)cc1`, the EC50 was determined as 2.5 µM. On to `COc1cc(CNCCc2ccccc2F)ccc1OCc1ccc(Cl)nc1`, for which the EC50 was found to be 18 µM.

For `COc1cc(OCc2cnc(Cl)c(Cl)c2)ccc1CNCc1ccncc1`, the EC50 came to 0.4 µM. As for `COc1ccc(CCNCc2ccc(OCc3cccs3)c(OC)c2)cc1OC`, the EC50 stood at 18 µM. As to `COc1cc(CNCCc2ccc(F)cc2)ccc1OCc1ccc(Cl)nc1`, the EC50 was determined as 16 µM. Consider `COc1cc(CNc2nc[nH]n2)ccc1OCc1ccc(Cl)nc1`, for which the EC50 is 69 µM.

On to `COc1cc(CNCc2ccncc2)ccc1OCc1ccc(C(F)(F)F)cc1`, for which the concentration for a half-maximal effect (EC50) came out at 2.4 µM.

Consider `COc1ccc(CCNCc2ccc(OCC(=O)N3CCOCC3)c(OC)c2)cc1OC`, for which the EC50 stood at 85 µM. For `COc1cc(OCc2ccc(Cl)nc2)ccc1CNCc1ccncc1`, the EC50 stood at 3.3 µM. On the same count and under the same terms, the same measure for `COc1cc(OCc2ccc(Cl)cc2)ccc1CNCc1ccncc1`: 0.44 µM; for `COc1cc(CNCc2ccncc2)ccc1OCc1ccc(Cl)nc1`: 0.4 µM. In the case of `COc1cc(CNCc2ccccn2)ccc1OCc1ccc(Cl)c(Cl)c1`, the EC50 came out at 13 µM. With `COc1cc(CNCC2CCCO2)ccc1OCc1ccc(Cl)nc1` (centres undefined), the EC50 is 66 µM.

For `COc1cc(CNCc2ccncc2)ccc1OCc1cccc(F)c1`, the EC50 is 4.8 µM.

For `COCCNCc1ccc(OCc2ccc(Cl)nc2)c(OC)c1`, the concentration for a half-maximal effect (EC50) was 97 µM. Regarding `COc1cc(CNCCNc2ccnc3cc(Cl)ccc23)ccc1OCc1ccc(Cl)nc1`, the EC50 came to 2.7 µM. With `Clc1ccc(COc2ccc(CNCc3ccncc3)cc2)cc1`, the EC50 worked out at 4 µM. Take `COc1cc(CNCc2ccncc2)ccc1OCc1ccc([N+](=O)[O-])cc1`: the EC50 was 0.44 µM. As to `COc1cc(CNCc2ccccn2)ccc1OCc1c(Cl)cccc1Cl`, the EC50 was 6.1 µM. Same read-out and setting: the figure for `COc1cc(CNCc2ccncc2)ccc1OCc1ccc(C)cc1` is 5 µM. Take `COc1ccc(COc2ccc(CNCc3ccncc3)cc2OC)cc1`: the EC50 is 5 µM.

`COc1cc(CNCCCN(C)C)ccc1OCc1ccc(Cl)nc1`: the EC50 came out at 5 µM. Same read-out and setting: the same measure for `COc1cc(CNCc2ccncc2)ccc1OCc1cnc(Cl)c(Cl)c1`: 0.22 µM. With `COc1cc(CNCCc2ccncc2)ccc1OCc1ccc(Cl)nc1`, the EC50 came out at 55 µM.

Regarding `COc1cc(CNCc2ccncc2)ccc1OCc1ccccc1F`, the EC50 was determined as 5.1 µM. On the same count and under the same terms, the figure for `COc1ccc(CCNCc2ccc(OCC(=O)NC(C)(C)C)c(OC)c2)cc1OC` is over 100 µM; for `COc1cc(CNCc2ccncc2)ccc1OCc1ccc(Cl)cc1` it is 0.89 µM.

The same assay, now with this note: hela.
Take `COc1cc(CNCc2ccc(C(=O)O)cc2)ccc1OCc1ccc(Cl)nc1`: the concentration giving a half-maximal response (EC50) result is “ND(Insoluble)”. Still for that read-out and setting: the entry for `COc1ccc(CCNCc2ccc(OCc3ccc(Cl)nc3)c(OC)c2)cc1` is “ND(Insoluble)”; for `COc1cc(CNC2CCCCC2)ccc1OCc1ccc(Cl)nc1` it is “ND(Insoluble)”.

In another assay the test system is HeLa. Put plainly: Induction of apoptosis in human HeLa cells assessed as increase in PARP cleavage at 33 uM after 48 hrs by Western blot analysis. The class given is functional, cell-based.
Settings: not given
The essentials: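 HeLa cells were harvested 48 h after compound incubation, with untreated medium controls. Western blotting against Parp detected both full-length protein and its apoptotic cleavage product.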
(A western blot detects proteins with antibodies after separation by electrophoresis.)
As for `COc1cc(CNCc2ccncc2)ccc1OCc1ccc(Cl)cc1`, the result was Active.

Another assay relates to HeLa. Put plainly: Induction of apoptosis in human HeLa cells assessed as caspase-3/7 activation after 48 hrs […]. The assay is classed as functional, cell-based.
Settings: not given
The essentials:
(§1)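 Caspase 3/7 activation in HeLa cells was read 48 h after treatment by luminescence and reported as relative RLU versus medium-only controls. n = 3, mean SD.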
For `COc1cc(CNCc2ccncc2)ccc1OCc1ccc(Cl)cc1`, the Activity entry is “Dose-dependent effect”.

The target in another assay is Serine/threonine-protein kinase PLK1 (Homo sapiens, UniProt P53350). In words: Inhibition of Plk1 immunoprecipitated from human HeLa cells using casein substrate after 12 to 26 hrs by autoradiography. The class given is cell-based.
Sequence of Serine/threonine-protein kinase PLK1 (P53350 whole entry): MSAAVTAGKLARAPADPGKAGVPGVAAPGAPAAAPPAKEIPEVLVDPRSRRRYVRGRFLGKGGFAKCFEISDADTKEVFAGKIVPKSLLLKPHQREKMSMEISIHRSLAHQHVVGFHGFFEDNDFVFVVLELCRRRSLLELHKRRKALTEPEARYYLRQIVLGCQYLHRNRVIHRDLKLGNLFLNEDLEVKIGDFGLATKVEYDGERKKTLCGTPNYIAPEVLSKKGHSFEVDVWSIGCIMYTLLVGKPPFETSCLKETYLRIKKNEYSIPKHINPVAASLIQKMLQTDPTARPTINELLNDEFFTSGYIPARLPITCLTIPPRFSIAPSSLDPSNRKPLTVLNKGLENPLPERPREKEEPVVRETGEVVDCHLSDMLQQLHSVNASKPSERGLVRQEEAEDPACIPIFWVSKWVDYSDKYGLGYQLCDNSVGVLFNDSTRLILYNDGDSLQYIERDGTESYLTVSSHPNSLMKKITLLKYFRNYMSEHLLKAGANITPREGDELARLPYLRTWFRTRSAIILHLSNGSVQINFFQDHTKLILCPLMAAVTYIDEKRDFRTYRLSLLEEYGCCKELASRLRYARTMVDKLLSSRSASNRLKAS
Settings: not given
The essentials: (§2)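 HeLa cells were synchronized and incubated with compound. Plk1, Plk2 or Plk3 was then immunoprecipitated from the cells and assayed for kinase activity with casein as substrate. Activity was read by autoradiography.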
`COc1cc(CNCc2ccncc2)ccc1OCc1ccc(Cl)cc1`: the IC50 (usually the concentration that gives 50% inhibition) was 0.003 µM.

The next assay addresses Serine/threonine-protein kinase PLK2 (Homo sapiens, UniProt Q9NYY3). In words: Inhibition of Plk2 immunoprecipitated from human HeLa cells using casein substrate after 12 to 26 hrs by autoradiography. The class given is cell-based.
Settings: not given
In short, it runs like this: as §2
Turning to `COc1cc(CNCc2ccncc2)ccc1OCc1ccc(Cl)cc1`, the IC50 is over 10 µM.

A further assay has as its target Serine/threonine-protein kinase PLK3 (Homo sapiens, UniProt Q9H4B4). In words: Inhibition of Plk3 immunoprecipitated from human HeLa cells using casein substrate after 12 to 26 hrs by autoradiography. The class given is cell-based.
Settings: not given
The essentials: as §2
`COc1cc(CNCc2ccncc2)ccc1OCc1ccc(Cl)cc1` had an IC50 of over 10 µM.

Another assay has as its system HeLa. Put plainly: Induction of apoptosis in human HeLa cells assessed as caspase-3/7 activation at 1 nM to 66 uM by […]. The assay is classed as functional, cell-based. The note with it: TDE = time-dependent effect. In short, it runs like this: as §1
For `COc1cc(CNCc2ccncc2)ccc1OCc1ccc(Cl)cc1`, the Activity entry was “tde”.

(Values after ChEMBL document CHEMBL3352624, “Vanillin-derived antiproliferative compounds influence Plk1 activity” (Bioorg Med Chem Lett, 2014).)
